What was measured:
[1] = system: Metallo-beta-lactamase (Escherichia coli), Q5U7L7 [W87F]; assay: Activity of beta-lactamase VIM-2 W87F mutant expressed in Escherichia coli XL1-Blue isolated from 3.3 hrs grown culture
In short: (§1)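 E. coli XL-1 carrying pLBII-VIM-2 (wild-type or W87F) was grown and sampled at the stated times, with cell density read as A600. Imipenem hydrolysis in crude cell extracts was read spectrophotometrically in 10 mM HEPES pH 7.5 with 50 μM ZnSO4 and 150 μM imipenem. Activity was normalized to cell density. Values are means of three independent measurements.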

[2] = biological target: Metallo-beta-lactamase (Escherichia coli) (UniProt Q5U7L7); assay: (§2) Activity of beta-lactamase VIM-2 in Escherichia coli XL1-Blue isolated from […] grown culture
Escherichia coli [3] = assay: Activity of Escherichia coli XL1-Blue VIM-2 A64W mutant beta-lactamase by spectrophotometer
In short: (§3)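 Mutant enzyme expressed in E. coli BL21(DE3) in autoinducing ZYP-5052 medium. Purified by anion exchange at pH 7.2, then high-resolution anion exchange at pH 9.2, plus gel filtration in 50 mM HEPES-50 μM ZnSO4 pH 7.5 where needed. Identity confirmed by tryptic peptide mass fingerprint. Steady-state kinetics on β-lactam substrates were run under the conditions used for wild-type VIM-2.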

[4] = biological target: Metallo-beta-lactamase (Escherichia coli) (UniProt Q5U7L7); assay: as §2; remark: listed apart in the source
[5] = system: Metallo-beta-lactamase (Escherichia coli), Q5U7L7 [W87F]; assay: (§4) Activity of beta-lactamase VIM-2 W87F mutant expressed in Escherichia coli XL1-Blue isolated from […] grown culture
Escherichia coli [6] = assay: Activity of Escherichia coli XL1-Blue wild-type IMP-1 beta-lactamase by spectrophotometer
[7] = biological target: Metallo-beta-lactamase (Escherichia coli) (UniProt Q5U7L7); assay: Activity of beta-lactamase VIM-2 in Escherichia coli XL1-Blue isolated from 5 hrs grown culture; in short: as §1
Escherichia coli [8] = assay: Ratio of Kcat to Km for Escherichia coli XL1-Blue IMP-1 W64A mutant beta-lactamase by spectrophotometer
[9] = system: Metallo-beta-lactamase (Escherichia coli), Q5U7L7 [W87F]; assay: Activity of beta-lactamase VIM-2 W87F mutant expressed in Escherichia coli XL1-Blue isolated from 6.0 hrs grown culture; in short: as §1
[10] = system: Metallo-beta-lactamase (Escherichia coli), Q5U7L7 [W87F]; assay: Activity of beta-lactamase VIM-2 W87F mutant expressed in Escherichia coli XL1-Blue isolated from 3.8 hrs grown culture; in short: as §1
[11] = biological target: Metallo-beta-lactamase (Escherichia coli) (UniProt Q5U7L7); assay: Activity of beta-lactamase VIM-2 in Escherichia coli XL1-Blue isolated from 4.3 hrs grown culture
In short: (§5)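 Imipenem-hydrolyzing activity in crude cell extracts of E. coli XL-1 carrying pLBII-VIM-2 or pLBII-VIM-2-W87F. Read spectrophotometrically with 150 μM imipenem in 10 mM HEPES (pH 7.5) plus 50 μM ZnSO4. Activity normalized to culture density (A600). Means of three independent measurements.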

Escherichia coli [12] = assay: Ratio of Kcat to Km for Escherichia coli XL1-Blue wild-type IMP-1 beta-lactamase by spectrophotometer
[13] = biological target: Metallo-beta-lactamase (Escherichia coli) (UniProt Q5U7L7); assay: Activity of beta-lactamase VIM-2 in Escherichia coli XL1-Blue isolated from 3.8 hrs grown culture; in short: as §1
[14] = system: Metallo-beta-lactamase (Escherichia coli), Q5U7L7 [W87F]; assay: Activity of beta-lactamase VIM-2 W87F mutant expressed in Escherichia coli XL1-Blue isolated from 4.3 hrs grown culture; in short: as §5
[15] = biological target: Metallo-beta-lactamase (Escherichia coli) (UniProt Q5U7L7); assay: Activity of beta-lactamase VIM-2 in Escherichia coli XL1-Blue isolated from 3.3 hrs grown culture; in short: as §1
[16] = system: Metallo-beta-lactamase (Escherichia coli), Q5U7L7 [W87F]; assay: Activity of beta-lactamase VIM-2 W87F mutant expressed in Escherichia coli XL1-Blue isolated from 5.0 hrs grown culture; in short: as §1
[17] = system: Metallo-beta-lactamase (Escherichia coli), Q5U7L7 [W87F]; assay: as §4; remark: listed apart in the source
[18] = biological target: Metallo-beta-lactamase (Escherichia coli) (UniProt Q5U7L7); assay: Activity of beta-lactamase VIM-2 in Escherichia coli XL1-Blue isolated from 6 hrs grown culture; in short: as §1
Escherichia coli [19] = assay: Activity of Escherichia coli XL1-Blue IMP-1 W64A mutant beta-lactamase by spectrophotometer
[20] = biological target: Metallo-beta-lactamase (Escherichia coli) (UniProt Q5U7L7); assay: as §2; remark: listed apart in the source
[21] = biological target: Metallo-beta-lactamase (Escherichia coli) (UniProt Q5U7L7); assay: Activity of beta-lactamase VIM-2 in Escherichia coli XL1-Blue isolated from 1.2 hrs grown culture; in short: as §5
[22] = biological target: Metallo-beta-lactamase (Escherichia coli) (UniProt Q5U7L7); assay: Activity of beta-lactamase VIM-2 in Escherichia coli XL1-Blue isolated from 0.5 hrs grown culture; in short: as §1
Escherichia coli [23] = assay: Ratio of Kcat to Km for Escherichia coli XL1-Blue VIM-2 A64W mutant beta-lactamase by spectrophotometer; in short: as §3
[24] = system: Metallo-beta-lactamase (Escherichia coli), Q5U7L7 [W87F]; assay: Activity of beta-lactamase VIM-2 W87F mutant expressed in Escherichia coli XL1-Blue isolated from 1.2 hrs grown culture; in short: as §5
[25] = system: Metallo-beta-lactamase (Escherichia coli), Q5U7L7 [W87F]; assay: as §4; remark: listed apart in the source
[26] = system: Metallo-beta-lactamase (Escherichia coli), Q5U7L7 [W87F]; assay: Activity of beta-lactamase VIM-2 W87F mutant expressed in Escherichia coli XL1-Blue isolated from 0.5 hrs grown culture; in short: as §1
[27] = system: CO/N=C(\C(=O)N[C@@H]1C(=O)N2C(C(=O)[O-])=C(C[N+]3(C)CCCC3)CS[C@H]12)c1csc(N)n1; assay: (§6) Activity of Escherichia coli BL21(DE3) VIM-2 W87F mutant beta-lactamase by spectrophotometer
[28] = system: C[C@@H](O)[C@H]1C(=O)N2C(C(=O)O)=C(SCCNC=N)C[C@H]12; assay: as §6
[29] = system: CO/N=C(\C(=O)N[C@@H]1C(=O)N2C(C(=O)[O-])=C(C[N+]3(C)CCCC3)CS[C@H]12)c1csc(N)n1; assay: (§7) Ratio of Kcat to Km for Escherichia coli BL21(DE3) VIM-2 W87F mutant beta-lactamase by spectrophotometer
[30] = system: C[C@@H](O)[C@H]1C(=O)N2C(C(=O)O)=C(SCCNC=N)C[C@H]12; assay: as §7
[31] = system: CC(C)(O/N=C(\C(=O)N[C@@H]1C(=O)N2C(C(=O)[O-])=C(C[n+]3ccccc3)CS[C@H]12)c1csc(N)n1)C(=O)O; assay: (§8) Activity of Escherichia coli XL1-Blue wild-type VIM-2 beta-lactamase by spectrophotometer
[32] = system: C[C@@H](O)[C@H]1C(=O)N2C(C(=O)O)=C(S[C@@H]3CN[C@H](C(=O)N(C)C)C3)[C@H](C)[C@H]12; assay: as §8
[33] = system: CO/N=C(\C(=O)N[C@@H]1C(=O)N2C(C(=O)[O-])=C(C[N+]3(C)CCCC3)CS[C@H]12)c1csc(N)n1; assay: as §8
[34] = system: CO/N=C(\C(=O)N[C@@H]1C(=O)N2C(C(=O)O)=C(COC(C)=O)CS[C@H]12)c1csc(N)n1; assay: as §8
[35] = system: C[C@@H](O)[C@H]1C(=O)N2C(C(=O)O)=C(SCCNC=N)C[C@H]12; assay: as §8
[36] = system: CC(C)(O/N=C(\C(=O)N[C@@H]1C(=O)N2C(C(=O)[O-])=C(C[n+]3ccccc3)CS[C@H]12)c1csc(N)n1)C(=O)O; assay: (§9) Activity of Escherichia coli BL21(DE3) wild-type VIM-2 beta-lactamase by spectrophotometer
[37] = system: C[C@@H](O)[C@H]1C(=O)N2C(C(=O)O)=C(S[C@@H]3CN[C@H](C(=O)N(C)C)C3)[C@H](C)[C@H]12; assay: as §9
[38] = system: CO/N=C(\C(=O)N[C@@H]1C(=O)N2C(C(=O)[O-])=C(C[N+]3(C)CCCC3)CS[C@H]12)c1csc(N)n1; assay: as §9
[39] = system: CO/N=C(\C(=O)N[C@@H]1C(=O)N2C(C(=O)O)=C(COC(C)=O)CS[C@H]12)c1csc(N)n1; assay: as §9
[40] = system: C[C@@H](O)[C@H]1C(=O)N2C(C(=O)O)=C(SCCNC=N)C[C@H]12; assay: as §9
[41] = system: CO[C@@]1(NC(=O)Cc2cccs2)C(=O)N2C(C(=O)O)=C(COC(N)=O)CS[C@@H]21; assay: (§10) Ratio of Kcat to Km for Escherichia coli XL1-Blue wild-type VIM-2 beta-lactamase by spectrophotometer
[42] = system: O=C(Cc1cccs1)N[C@@H]1C(=O)N2C(C(=O)O)=C(/C=C/c3ccc([N+](=O)[O-])cc3[N+](=O)[O-])CS[C@H]12; assay: as §10
[43] = system: CO/N=C(\C(=O)N[C@@H]1C(=O)N2C(C(=O)[O-])=C(C[N+]3(C)CCCC3)CS[C@H]12)c1csc(N)n1; assay: as §10
[44] = system: CC(=O)OCC1=C(C(=O)O)N2C(=O)[C@@H](NC(=O)Cc3cccs3)[C@H]2SC1; assay: as §10
[45] = system: CO/N=C(\C(=O)N[C@@H]1C(=O)N2C(C(=O)O)=C(COC(C)=O)CS[C@H]12)c1csc(N)n1; assay: as §10
[46] = system: C[C@@H](O)[C@H]1C(=O)N2C(C(=O)O)=C(SCCNC=N)C[C@H]12; assay: as §10
[47] = system: CO/N=C(\C(=O)N[C@@H]1C(=O)N2C(C(=O)[O-])=C(C[N+]3(C)CCCC3)CS[C@H]12)c1csc(N)n1; assay: (§11) Ratio of Kcat to Km for Escherichia coli BL21(DE3) wild-type VIM-2 beta-lactamase by spectrophotometer
[48] = system: CC(=O)OCC1=C(C(=O)O)N2C(=O)[C@@H](NC(=O)Cc3cccs3)[C@H]2SC1; assay: as §11
[49] = system: CO/N=C(\C(=O)N[C@@H]1C(=O)N2C(C(=O)O)=C(COC(C)=O)CS[C@H]12)c1csc(N)n1; assay: as §11
[50] = system: C[C@@H](O)[C@H]1C(=O)N2C(C(=O)O)=C(SCCNC=N)C[C@H]12; assay: as §11

C[C@@H](O)[C@H]1C(=O)N2C(C(=O)O)=C(SCCNC=N)C[C@H]12
Activity [1]: < 2.7 nmol/mL/min
Activity [2]: 30 nmol/mL/min
Km (Escherichia coli [3]): 21 µM
kcat (Escherichia coli [3]): 60 s⁻¹
Activity [4]: 39 nmol/mL/min
Activity [5]: < 2.7 nmol/mL/min
Km (Escherichia coli [6]): 25 µM
kcat (Escherichia coli [6]): 68 s⁻¹
Activity [7]: 330 nmol/mL/min
kcat/Km (Escherichia coli [8]): 550000 M⁻¹ s⁻¹
Activity [9]: 9.5 nmol/mL/min
Activity [10]: 4.7 nmol/mL/min
Activity [11]: 270 nmol/mL/min
kcat/Km (Escherichia coli [12]): 2.7e+06 M⁻¹ s⁻¹
Activity [13]: 240 nmol/mL/min
Activity [14]: 4.7 nmol/mL/min
Activity [15]: 170 nmol/mL/min
Activity [16]: 7.9 nmol/mL/min
Activity [17]: < 2.7 nmol/mL/min
Activity [18]: 380 nmol/mL/min
Km (Escherichia coli [19]): 120 µM
kcat (Escherichia coli [19]): 67 s⁻¹
Activity [20]: 110 nmol/mL/min
Activity [21]: < 2.7 nmol/mL/min
Activity [22]: < 2.7 nmol/mL/min
kcat/Km (Escherichia coli [23]): 2.9e+06 M⁻¹ s⁻¹
Activity [24]: < 2.7 nmol/mL/min
Activity [25]: < 2.7 nmol/mL/min
Activity [26]: < 2.7 nmol/mL/min

CO/N=C(\C(=O)N[C@@H]1C(=O)N2C(C(=O)[O-])=C(C[N+]3(C)CCCC3)CS[C@H]12)c1csc(N)n1
Km (Escherichia coli [3]): > 400 µM
kcat (Escherichia coli [3]): > 50 s⁻¹
Km (Escherichia coli [6]): 11 µM
kcat (Escherichia coli [6]): 7 s⁻¹
kcat/Km (Escherichia coli [12]): 660000 M⁻¹ s⁻¹
kcat/Km (Escherichia coli [23]): 120000 M⁻¹ s⁻¹

C[C@@H](O)[C@H]1C(=O)N2C(C(=O)O)=C(S[C@@H]3CN[C@H](C(=O)N(C)C)C3)[C@H](C)[C@H]12
Km (Escherichia coli [3]): 2 µM
kcat (Escherichia coli [3]): 6 s⁻¹
Km (Escherichia coli [6]): 10 µM
kcat (Escherichia coli [6]): 5 s⁻¹
kcat/Km (Escherichia coli [12]): 500000 M⁻¹ s⁻¹
kcat/Km (Escherichia coli [23]): 3e+06 M⁻¹ s⁻¹

O=C(Cc1cccs1)N[C@@H]1C(=O)N2C(C(=O)O)=C(/C=C/c3ccc([N+](=O)[O-])cc3[N+](=O)[O-])CS[C@H]12
Km (Escherichia coli [3]): 10 µM
kcat (Escherichia coli [3]): 270 s⁻¹
Km (Escherichia coli [6]): 8.2 µM
kcat (Escherichia coli [6]): 130 s⁻¹
kcat/Km (Escherichia coli [8]): 4.3e+06 M⁻¹ s⁻¹
kcat/Km (Escherichia coli [12]): 1.4e+07 M⁻¹ s⁻¹
Km (Escherichia coli [19]): 160 µM
kcat (Escherichia coli [19]): 700 s⁻¹
kcat/Km (Escherichia coli [23]): 2.7e+07 M⁻¹ s⁻¹

Metallo-beta-lactamase (Escherichia coli) (from UniProt Q5U7L7) W87F
Km [27]: > 450 µM
kcat [27]: > 20 s⁻¹
Km [28]: 6 µM
kcat [28]: 22 s⁻¹
kcat/Km [29]: 48000 M⁻¹ s⁻¹
kcat/Km [30]: 3.7e+06 M⁻¹ s⁻¹

Metallo-beta-lactamase (Escherichia coli) (from UniProt Q5U7L7)
Km [31]: 72 µM
Km [32]: 2 µM
kcat [32]: 5 s⁻¹
Km [33]: > 400 µM
kcat [33]: > 40 s⁻¹
Km [34]: 12 µM
kcat [34]: 70 s⁻¹
Km [35]: 9 µM
kcat [35]: 34 s⁻¹
Km [36]: 72 µM
Km [37]: 2 µM
kcat [37]: 5 s⁻¹
Km [38]: > 400 µM
kcat [38]: > 40 s⁻¹
Km [39]: 12 µM
kcat [39]: 70 s⁻¹
Km [40]: 9 µM
kcat [40]: 34 s⁻¹
kcat/Km [41]: 1.2e+06 M⁻¹ s⁻¹
kcat/Km [42]: 4.3e+07 M⁻¹ s⁻¹
kcat/Km [43]: 100000 M⁻¹ s⁻¹
kcat/Km [44]: 1.2e+07 M⁻¹ s⁻¹
kcat/Km [45]: 5.8e+06 M⁻¹ s⁻¹
kcat/Km [46]: 3.8e+06 M⁻¹ s⁻¹
kcat/Km [47]: 100000 M⁻¹ s⁻¹
kcat/Km [48]: 1.2e+07 M⁻¹ s⁻¹
kcat/Km [49]: 5.8e+06 M⁻¹ s⁻¹
kcat/Km [50]: 3.8e+06 M⁻¹ s⁻¹

From ChEMBL document CHEMBL1687761
